Measured values taken from ChEMBL document CHEMBL1153423, “Identification and characterization of small molecule inhibitors of a class I histone deacetylase from Plasmodium falciparum” (J Med Chem, 2009).

T1: Histone deacetylase (Plasmodium falciparum, UniProt Q9XYC7)
T1 sequence (Q9XYC7 whole entry): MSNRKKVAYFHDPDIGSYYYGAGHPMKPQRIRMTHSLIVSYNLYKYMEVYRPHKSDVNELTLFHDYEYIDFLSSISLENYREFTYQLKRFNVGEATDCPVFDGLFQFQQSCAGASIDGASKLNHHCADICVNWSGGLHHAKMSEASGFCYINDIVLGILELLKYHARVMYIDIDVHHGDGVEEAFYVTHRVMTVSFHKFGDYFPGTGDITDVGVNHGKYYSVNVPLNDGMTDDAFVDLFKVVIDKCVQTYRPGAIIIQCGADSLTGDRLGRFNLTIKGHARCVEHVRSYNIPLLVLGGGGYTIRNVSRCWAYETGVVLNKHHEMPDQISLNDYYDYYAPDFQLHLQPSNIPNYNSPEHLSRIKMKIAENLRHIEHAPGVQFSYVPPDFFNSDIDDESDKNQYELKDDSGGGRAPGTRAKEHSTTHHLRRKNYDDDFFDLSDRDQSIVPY


Tests used:
Histone deacetylase = biological target: T1, Histone deacetylase; experiment: Inhibition of Plasmodium falciparum HDAC1 expressed in Drosophila melanogaster S2 cells; assay type: cell-based
In short: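 Recombinant pfHDAC-1 cDNA carrying a C-terminal HPC4 epitope tag was expressed in Drosophila S2 cells. A stable pool was selected with blasticidin after co-transfection, and the enzyme was purified via the HPC4 tag. Substrate characterisation used the fluorogenic peptide Ac-Leu-Gly-Lys(Ac)-AMC, with a Michaelis–Menten fit.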

MM1.S = experiment: Inhibition of histone acetylation in human MM1S cells at 0.2 uM relative to untreated control; assay type: functional
[1] = Growth inhibition of human MM1S cells; assay type: cell-based; settings: mm1.s
Plasmodium falciparum = experiment: Antimalarial activity against Plasmodium falciparum 3D7 by [3H]hypoxanthine uptake; assay type: functional, organism-based
[2] = substrate: Cc1cc(=O)oc2cc(NC(=O)[C@H](CCCCNC(=O)C(F)(F)F)NC(=O)OC(C)(C)C)ccc12; experiment: (§1) Activity of Plasmodium falciparum HDAC1 expressed in Drosophila melanogaster S2 cells by Michaelis-Menten method; assay type: cell-based
In short: (§2)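 pfHDAC-1 cDNA with a C-terminal HPC4 epitope tag was expressed in a stable blasticidin-selected Drosophila S2 pool and purified through the tag. Activity was measured on the acetyl-lysine AMC peptide substrates Ac-Leu-Gly-Lys(Ac)-AMC and Boc-Lys(trifluoroacetyl)-AMC. kcat and apparent Km were obtained by fitting the Michaelis–Menten model to the rate data.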

[3] = substrate: CC(=O)NCCCC[C@H](NC(=O)CNC(=O)[C@H](CC(C)C)NC(C)=O)C(=O)Nc1ccc2c(C)cc(=O)oc2c1; experiment: as §1; assay type: cell-based; in short: as §2

Row | Molecule | IC50 (Histone deacetylase) | fold change (FC) (MM1.S) | Activity [1] | IC50 (Plasmodium falciparum) | Km [2] | kcat [2] | Km [3] | kcat [3]
1 | O=C(CCCCCC(=O)NN/C=C/c1cccnc1Br)NO | 36 nM | 0.9 | Non-toxic | 22 nM |  |  |  | 
2 | Cc1[nH]c2ccccc2c1CCNCc1ccc(/C=C/C(=O)NO)cc1 [PANOBINOSTAT] |  |  |  | 21 nM |  |  |  | 
3 | CN(C)c1ccc(/C=C/NNC(=O)CCCCCC(=O)NO)c(O)c1 | 37 nM | 1.2 | Non-toxic | 24 nM |  |  |  | 
4 | O=C(CCCCCC(=O)NN/C=C/c1ccccc1Cl)NO | 90 nM | 0.9 | Non-toxic | 288 nM |  |  |  | 
5 | O=C(CCCCCC(=O)NN/C=C/c1cc(O)ccc1Br)NO | 49 nM | 1 | Non-toxic | 35 nM |  |  |  | 
6 | O=C(CCCCCC(=O)NN/C=C/c1cccc(O)c1)NO | 59 nM | 1.2 | Non-toxic | 99 nM |  |  |  | 
7 | CC(/C=C/C(=O)NO)=C\[C@@H](C)C(=O)c1ccc(N(C)C)cc1 [TRICHOSTATIN] | 0.6 nM |  |  | 16 nM |  |  |  | 
8 | O=C(CCCCCCC(=O)NN/C=C/c1c(O)cc(O)cc1O)NO | 43 nM | 1.1 | Non-toxic | 50 nM |  |  |  | 
9 | O=C(CCCCCC(=O)NN/C=C/c1cc2c(cc1Br)OCO2)NO | 20 nM | 1 | Non-toxic | 59 nM |  |  |  | 
10 | COc1cc(/C=C/NNC(=O)CCCCC(=O)NO)c(Br)cc1O | 59 nM | 1.2 | Non-toxic | 498 nM |  |  |  | 
11 | Nc1ccccc1NC(=O)c1ccc(CNC(=O)OCc2cccnc2)cc1 [ENTINOSTAT] |  |  |  | > 10000 nM |  |  |  | 
12 | O=C1CCc2c(ccc3ccccc23)O1 [SPLITOMICIN] | > 10000 nM |  |  | > 10000 nM |  |  |  | 
13 | CCC(=O)CCCCC[C@@H]1NC(=O)[C@H]2CCCCN2C(=O)[C@H]([C@@H](C)CC)NC(=O)[C@H](Cc2cn(OC)c3ccccc23)NC1=O [APICIDIN] |  |  |  | 33 nM |  |  |  | 
14 | COc1cc(/C=C/NNC(=O)CCCCCC(=O)NO)c(Br)cc1O | 59 nM | 1 | Non-toxic | 47 nM |  |  |  | 
15 | O=C(CCCCCC(=O)NN/C=C/c1ccccc1Br)NO | 37 nM | 1.1 | Non-toxic | 15 nM |  |  |  | 
16 | O=C(CCCCC(=O)NN/C=C/c1ccc(O)cc1Br)NO | 106 nM | 1.1 | Non-toxic | 53 nM |  |  |  | 
17 | O=C(CCCCCC(=O)NN/C=C/c1c(O)ccc2ccccc12)NO | 41 nM | 1 | Non-toxic | 20 nM |  |  |  | 
18 | O=C(CCCCC(=O)NN/C=C/c1cc(O)ccc1Br)NO | 89 nM | 1.1 | Non-toxic | 30 nM |  |  |  | 
19 | O=C(CCCCCC(=O)NN/C=C/c1ccc(-n2ccnc2)cc1)NO | 15 nM | 1 | Non-toxic | 57 nM |  |  |  | 
20 | COc1ccc(Br)c(/C=C/NNC(=O)CCCCCC(=O)NO)c1 | 22 nM | 1.1 | Non-toxic | > 500 nM |  |  |  | 
21 | O=C(CCCCCCC(=O)NN/C=C/c1cc(O)ccc1O)NO | 110 nM | 1.1 | Non-toxic | 142 nM |  |  |  | 
22 | Histone deacetylase (Plasmodium falciparum), Q9XYC7 (protein) MSNRKKVAYFHDPDIGSYYYGAGHPMKPQRIRMTHSLIVSYNLYKYMEVYRPHKSDVNELTLFHDYEYIDFLSSISLENYREFTYQLKRFNVGEATDCPVFDGLFQFQQSCAGASIDGASKLNHHCADICVNWSGGLHHAKMSEASGFCYINDIVLGILELLKYHARVMYIDIDVHHGDGVEEAFYVTHRVMTVSFHKFGDYFPGTGDITDVGVNHGKYYSVNVPLNDGMTDDAFVDLFKVVIDKCVQTYRPGAIIIQCGADSLTGDRLGRFNLTIKGHARCVEHVRSYNIPLLVLGGGGYTIRNVSRCWAYETGVVLNKHHEMPDQISLNDYYDYYAPDFQLHLQPSNIPNYNSPEHLSRIKMKIAENLRHIEHAPGVQFSYVPPDFFNSDIDDESDKNQYELKDDSGGGRAPGTRAKEHSTTHHLRRKNYDDDFFDLSDRDQSIVPY |  |  |  |  | Not Active | Not Active | 30 µM | 0.19 s⁻¹
